This is an account of results in ChEMBL document CHEMBL1127539, “Aminodiol HIV protease inhibitors. 1. Design, synthesis, and preliminary SAR” (J Med Chem, 1994).

A value given as a limit tells only on which side of the number the result lay.

Series [1] deals with Human immunodeficiency virus type 1 protease (Human immunodeficiency virus 1, UniProt Q72874). In words: In vitro inhibition of HIV-1 protease. An outline of the steps: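 HPLC-monitored cleavage of peptide H2N-Val-Ser-Gln-Asn-(β-naphthylalanine)-Pro-Ile-Val-OH (0.45 mM final) by purified recombinant HIV-1 protease (1-10 nM final; E. coli maltose-binding-protein fusion, cleaved off, 99% pure). Buffer 50 mM sodium acetate, 1 mg/mL BSA, pH 5.5; DMSO stock. 30 min at 37 °C, quenched with phosphoric acid. Screened at 0.1, 1, 10 μM, then IC50 from five concentrations.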

Series [2] has as its system Human immunodeficiency virus 1. In words: Inhibition of viral replication by XTT endpoint. Type of series: functional. The settings on record: read-out: ED50 (the source's name). An outline of the steps:
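CEM-SS cells (5000/well) in RPMI with 10% fetal calf serum infected with HIV-1 RF at multiplicity 0.04; compound from DMSO stock, final DMSO at most 0.125%. After 6 days at 37 °C, XTT/PMS added for 4 h; formazan read at 450 nm against 650 nm reference. ED50 = concentration restoring formazan in infected cells to 50% of control cells; mean of two determinations.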
In general terms: Tetrazolium assays rely on reduction of a dye to a coloured formazan, in cell work by metabolically active cells.

Series [3] is described as follows: The maximum plasma concentration was measured on rats after oral administration. The settings on record: rat. In kind it is ADME, organism-based. Set-up: route oral. An outline of the steps:
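Fasted male Sprague-Dawley rats dosed by gavage as a suspension in 0.2% carboxymethyl cellulose or an ethanol solution: [3H] compound at 1.3 μmol/kg (n = 3) or unlabeled at 22 μmol/kg (n = 2). Plasma quantified by thin-layer radiochromatography (LLOQ 1 nM) or LC/MS/MS (LLOQ 10 nM). Cmax given as mean ± SEM, n = 5.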

The nature of series [4]: The oral bioavailability was measured on rats after oral administration. Type of series: ADME, organism-based. Conditions: rat, in vivo, read-out: Bioavailabiility. An outline of the steps:
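Male Sprague-Dawley rats (200-350 g), jugular cannula placed the day before, fasted overnight, water ad libitum. [3H]-labelled compound 1.3 μmol/kg iv and po (n = 3 per route, TLRC plasma assay), or unlabelled 9 μmol/kg iv and 22 μmol/kg oral (n = 2 per route, LC/MS/MS). Dosing was iv in ethanol over 5 min and oral by gavage as 0.2% CMC suspension or ethanol solution.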

The test system of series [5] is Human immunodeficiency virus 2. In words: The concentration was measured on HIV-2CBL-20 virus. Type of series: functional. Conditions: read-out: ED50 (the source's name). Summed up: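 HIV-2 CBL-20 infection of CEM-SS cells (5000/well) at multiplicity 0.04, in RPMI with 10% fetal calf serum; final DMSO at most 0.125%. Incubated 6 days at 37 °C, 5% CO2, then 4 h with XTT/PMS; absorbance at 450 nm (650 nm reference). ED50 from formazan relative to uninfected controls; n = 7.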

In the next series the target is Pepsin A (Sus scrofa, UniProt P00791). In words: The inhibitory concentration value was measured on porcine pepsin at 31000 nM. An outline of the steps:
(§1)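 Spectrophotometric assay at 37 °C in 0.1 M formate, pH 3, with chromogenic peptide H-Pro-Thr-Glu-Phe-p-nitro-Phe-Arg-Leu-OH at 0.32 mM final. Reaction started with enzyme: 0.36 units of human liver cathepsin D or 0.03 units of porcine stomach pepsin. Absorbance at 310 nm followed for 20 min; buffer-only controls; highest concentration tested 31000 nM.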

In the next series the target is Cathepsin D (Homo sapiens, UniProt P07339). In words: The inhibitory concentration value was measured on Human cathepsin D at 31000 nM. An outline of the steps:
as §1

The nature of series [6]: The biological half life (t1/2) was measured on rats after intravenous administration. In kind it is ADME, organism-based. Conditions: rat, in vivo. Summed up:
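Male Sprague-Dawley rats (200–350 g), jugular-cannulated, fasted overnight, given an ethanol solution infused iv over 5 min: [3H] compound at 1.3 μmol/kg (n = 3) or unlabeled at 9 μmol/kg (n = 2). Plasma measured by radio-TLC or LC/MS/MS. Half-life by model-independent analysis; mean ± SEM, n = 5.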

Series [7] has as its system Human immunodeficiency virus 1. In words: The concentration was measured on HIV-1 IIIB virus. Type of series: functional. The settings on record: read-out: ED50 (the source's name). Summed up: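 Human PBMCs, PHA-stimulated, infected with HIV-1 IIIB at m.o.i. 0.001–0.02 and kept with graded compound. Half the medium was replaced with fresh compound-containing medium on day 3. p24 in supernatant measured by ELISA at day 7; ED50 = dose giving 50% p24 reduction relative to control wells; n = 2.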

The next series has as its target T1, Renin (Homo sapiens, UniProt P00797).
T1 sequence (P00797 whole entry): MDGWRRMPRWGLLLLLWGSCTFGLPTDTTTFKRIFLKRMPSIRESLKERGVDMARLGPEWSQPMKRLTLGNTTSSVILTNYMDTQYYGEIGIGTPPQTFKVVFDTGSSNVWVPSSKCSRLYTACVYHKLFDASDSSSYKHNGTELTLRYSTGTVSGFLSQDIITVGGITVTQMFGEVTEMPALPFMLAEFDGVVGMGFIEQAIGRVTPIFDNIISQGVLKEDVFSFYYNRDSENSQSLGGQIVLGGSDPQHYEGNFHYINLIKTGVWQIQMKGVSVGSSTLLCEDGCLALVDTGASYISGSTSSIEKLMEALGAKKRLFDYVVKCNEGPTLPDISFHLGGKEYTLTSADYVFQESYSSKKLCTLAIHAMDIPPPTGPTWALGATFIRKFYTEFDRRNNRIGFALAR
In words: The inhibitory concentration value was measured on Human renin at 100000 nM.

Sequence of Pepsin A (P00791 whole entry): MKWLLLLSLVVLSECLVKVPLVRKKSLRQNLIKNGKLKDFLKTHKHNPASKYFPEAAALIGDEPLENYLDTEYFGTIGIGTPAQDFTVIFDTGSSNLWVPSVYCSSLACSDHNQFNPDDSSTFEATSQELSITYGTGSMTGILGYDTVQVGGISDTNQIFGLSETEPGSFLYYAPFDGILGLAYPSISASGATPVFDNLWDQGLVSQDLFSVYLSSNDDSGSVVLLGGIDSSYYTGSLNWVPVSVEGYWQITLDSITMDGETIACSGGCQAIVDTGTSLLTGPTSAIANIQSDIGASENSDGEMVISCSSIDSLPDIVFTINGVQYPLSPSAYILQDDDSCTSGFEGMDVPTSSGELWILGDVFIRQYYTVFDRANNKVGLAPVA
Sequence of Cathepsin D (P07339 65-162 limits assumed): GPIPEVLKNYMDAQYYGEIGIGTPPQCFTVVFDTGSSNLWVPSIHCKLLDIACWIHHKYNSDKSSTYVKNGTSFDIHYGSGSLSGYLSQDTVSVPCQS
Sequence of Cathepsin D (P07339 169-412 limits assumed): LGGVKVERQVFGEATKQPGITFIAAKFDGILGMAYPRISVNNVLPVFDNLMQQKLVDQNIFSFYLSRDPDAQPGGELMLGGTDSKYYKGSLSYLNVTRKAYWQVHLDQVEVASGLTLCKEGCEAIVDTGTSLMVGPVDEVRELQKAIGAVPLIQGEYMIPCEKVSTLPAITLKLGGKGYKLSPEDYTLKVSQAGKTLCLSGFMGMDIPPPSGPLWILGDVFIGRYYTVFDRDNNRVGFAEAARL

Broadly, the IC50 is the concentration at which inhibition is half-maximal. A low value points to higher potency. With `CC(C)(C)NC(=O)N[C@@H](Cc1ccccc1)[C@H](O)CNC[C@@H](O)[C@H](Cc1ccccc1)NC(=O)OC(C)(C)C`, in series [1], the IC50 worked out at 400 nM. In addition, in series [2], the EC50 was determined as 160 nM.

On to `CC(C)(C)CC(=O)N[C@@H](Cc1ccccc1)[C@H](O)CNC[C@@H](O)[C@H](Cc1ccccc1)NC(=O)OC(C)(C)C`, for which it took 4000 nM to reach half-maximal inhibition in series [1] (IC50). In addition, in series [2], the EC50 was 1200 nM.

In turn, `CC(C)(C)COC(=O)N[C@@H](Cc1ccccc1)[C@H](O)CNC[C@@H](O)[C@H](Cc1ccccc1)NC(=O)OCC(C)(C)C` had an IC50 in series [1] of 6000 nM.

With `CC(C)(C)OC(=O)N[C@@H](Cc1ccccc1)[C@H](O)COC[C@@H](O)[C@H](Cc1ccccc1)NC(=O)OC(C)(C)C`, in series [1], the IC50 is more than 10000 nM.

In [1], `CC(C)(C)OC(=O)NC(CCc1ccccc1)[C@H](O)CNC[C@@H](O)[C@H](Cc1ccccc1)NC(=O)OC(C)(C)C` (stereo not given in full) came in with an IC50 of 500 nM. In addition, the EC50 in series [2] came out at 690 nM.

Regarding `CN(CC(O)[C@H](Cc1ccccc1)NC(=O)OC(C)(C)C)C[C@@H](O)[C@H](Cc1ccccc1)NC(=O)OC(C)(C)C` (stereo not given in full), the IC50 in series [1] was more than 10000 nM.

On to `CC(C)(C)OC(=O)N[C@@H](Cc1ccccc1)[C@@H](O)CNC[C@H](O)[C@H](Cc1ccccc1)NC(=O)OC(C)(C)C`, for which, in series [1], the IC50 was more than 10000 nM.

Compound `CC(C)(C)OC(=O)NC(CC1CCCCC1)[C@H](O)CNC[C@@H](O)C(CC1CCCCC1)NC(=O)OC(C)(C)C` (stereo not given in full) registered an IC50 in [1] of 800 nM. The EC50 in series [2] was 660 nM.

In the case of `CO[C@H](CNC[C@@H](O)[C@H](Cc1ccccc1)NC(=O)OC(C)(C)C)[C@H](Cc1ccccc1)NC(=O)OC(C)(C)C`, the IC50 in series [1] is more than 10000 nM.

Take `CC(C)(C)OC(=O)NC(Cc1ccc(O)cc1)[C@H](O)CNC[C@@H](O)[C@H](Cc1ccccc1)NC(=O)OC(C)(C)C` (stereo not given in full): in series [1], half-maximal inhibition (IC50) was put at 100 nM. Also, the EC50 in series [2] stood at 60 nM.

Consider `CC(C)(C)OC(=O)N[C@@H](Cc1ccccc1)[C@@H](O)CNCC(O)[C@@H](Cc1ccccc1)NC(=O)OC(C)(C)C` (stereo not given in full), for which the IC50 in series [1] is more than 10000 nM.

The compound `CC(C)(C)OC(=O)N[C@@H](Cc1ccccc1)[C@H](O)CNC[C@H](O)[C@H](Cc1ccccc1)NC(=O)OC(C)(C)C` gave an IC50 in series [1] of 4500 nM.

The compound `CCC(C)C(NC(=O)OC(C)(C)C)[C@H](O)CNC[C@@H](O)C(NC(=O)OC(C)(C)C)[C@@H](C)CC` (single isomer, unassigned) showed an IC50 in [1] of 4500 nM. Besides, the EC50 in [2] was determined as 5300 nM.

Regarding `O=C(N[C@@H](Cc1ccccc1)[C@H](O)CNC[C@@H](O)[C@H](Cc1ccccc1)NC(=O)OCc1ccccc1)OCc1ccccc1`, the IC50 in series [1] came to 3400 nM. Further, the EC50 in series [2] is more than 5000 nM.

Turning to `CC(C)OC(=O)N[C@@H](Cc1ccccc1)[C@H](O)CNC[C@@H](O)[C@H](Cc1ccccc1)NC(=O)OC(C)C`, in series [1], the IC50 is 900 nM. Further, in [2], the EC50 was 1000 nM.

In [1], `CC(C)(C)OC(=O)N[C@@H](Cc1ccccc1)[C@H](O)CNC[C@H](O)[C@@H](Cc1ccccc1)NC(=O)OC(C)(C)C` registered an IC50 of more than 10000 nM.

A word on the Cmax: it is the maximum level reached in the sampled fluid or tissue. By half-life is commonly meant how long it takes for the measured level to halve. Read a low half-life as fast loss. `CC(C)(C)OC(=O)N[C@@H](Cc1ccccc1)[C@H](O)CNC[C@@H](O)[C@H](Cc1ccccc1)NC(=O)OC(C)(C)C` registered a Cmax in series [3] of 240 nM. Besides, in series [4], the bioavailability stood at 40%. For the same compound, the EC50 in series [5] came out at 170 nM; in series [2], 80 nM; in series [7], 25 nM. For the same compound, the IC50 against Pepsin A is more than 31000 nM; in series [1], 125 nM; against Cathepsin D it was more than 31000 nM; at Renin, more than 100000 nM. The compound also showed a half-life in series [6] of 4.2 h.

For `CN(C(=O)OC(C)(C)C)[C@@H](Cc1ccccc1)[C@H](O)CNC[C@@H](O)[C@H](Cc1ccccc1)NC(=O)OC(C)(C)C`, the IC50 in series [1] came to 8500 nM. The EC50 in series [2] was more than 3000 nM.

In turn, `CC(C)(C)OC(=O)N[C@@H](Cc1ccccc1)[C@H](O)CNC[C@@H](O)[C@H](Cc1ccccc1)NC(=O)SC(C)(C)C` registered a concentration for half-maximal inhibition (IC50) in series [1] of 700 nM. The EC50 in series [2] was 800 nM.

In turn, `CC(C)(C)OC(=O)N[C@H](CCNC[C@@H](O)[C@H](Cc1ccccc1)NC(=O)OC(C)(C)C)Cc1ccccc1` had a concentration for half-maximal inhibition (IC50) in series [1] of 2900 nM.

In the case of `CC(C)(C)OC(=O)N[C@@H](Cc1ccccc1)[C@H](O)CNC[C@@H](O)[C@@H](Cc1ccccc1)NC(=O)OC(C)(C)C`, the IC50 in [1] was 10000 nM.
